In brackets after ≈: the same amount, converted by molar mass.
What was measured:
[1] = Solubility in fasted state simulated intestinal fluid at pH 6.8; type: ADME
[2] = Inhibition of TNKS in human SW480 cells assessed as degradation of total pool of beta-catenin after 40 to 48 hrs; type: cell-based
Summary of the method: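 SW480 cells were seeded at 10 000/well in MEMα with 10% HI FBS, GlutaMAX, pyruvate and 10 mM HEPES. They were treated with a 10-point, 3-fold dilution series at 0.1% final DMSO for 40–48 h at 37 °C, then lysed. Total β-catenin was measured by MSD sandwich immunoassay (polyclonal capture, SULFO-TAG mAb detection).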

[3] = Intrinsic clearance in rat liver microsomes at 1 uM after 30 mins; type: ADME; conditions: read-out: CLH
Summary of the method: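 Substrate depletion in rat liver microsomes: 0.25 mg protein/mL, 1 mM NADPH and 2 mM MgCl2 in 50 mM potassium phosphate, pH 7.4, prewarmed to 37 °C. Test compound was added to a final 1 μM, and parent loss was measured after 30 min at 37 °C.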

[4] = target: T1, Poly [ADP-ribose] polymerase tankyrase-1 (Homo sapiens, UniProt O95271); assay: Inhibition of 6x-His-tagged TNKS1 (unknown origin) after 60 mins
T1 sequence (O95271 whole entry): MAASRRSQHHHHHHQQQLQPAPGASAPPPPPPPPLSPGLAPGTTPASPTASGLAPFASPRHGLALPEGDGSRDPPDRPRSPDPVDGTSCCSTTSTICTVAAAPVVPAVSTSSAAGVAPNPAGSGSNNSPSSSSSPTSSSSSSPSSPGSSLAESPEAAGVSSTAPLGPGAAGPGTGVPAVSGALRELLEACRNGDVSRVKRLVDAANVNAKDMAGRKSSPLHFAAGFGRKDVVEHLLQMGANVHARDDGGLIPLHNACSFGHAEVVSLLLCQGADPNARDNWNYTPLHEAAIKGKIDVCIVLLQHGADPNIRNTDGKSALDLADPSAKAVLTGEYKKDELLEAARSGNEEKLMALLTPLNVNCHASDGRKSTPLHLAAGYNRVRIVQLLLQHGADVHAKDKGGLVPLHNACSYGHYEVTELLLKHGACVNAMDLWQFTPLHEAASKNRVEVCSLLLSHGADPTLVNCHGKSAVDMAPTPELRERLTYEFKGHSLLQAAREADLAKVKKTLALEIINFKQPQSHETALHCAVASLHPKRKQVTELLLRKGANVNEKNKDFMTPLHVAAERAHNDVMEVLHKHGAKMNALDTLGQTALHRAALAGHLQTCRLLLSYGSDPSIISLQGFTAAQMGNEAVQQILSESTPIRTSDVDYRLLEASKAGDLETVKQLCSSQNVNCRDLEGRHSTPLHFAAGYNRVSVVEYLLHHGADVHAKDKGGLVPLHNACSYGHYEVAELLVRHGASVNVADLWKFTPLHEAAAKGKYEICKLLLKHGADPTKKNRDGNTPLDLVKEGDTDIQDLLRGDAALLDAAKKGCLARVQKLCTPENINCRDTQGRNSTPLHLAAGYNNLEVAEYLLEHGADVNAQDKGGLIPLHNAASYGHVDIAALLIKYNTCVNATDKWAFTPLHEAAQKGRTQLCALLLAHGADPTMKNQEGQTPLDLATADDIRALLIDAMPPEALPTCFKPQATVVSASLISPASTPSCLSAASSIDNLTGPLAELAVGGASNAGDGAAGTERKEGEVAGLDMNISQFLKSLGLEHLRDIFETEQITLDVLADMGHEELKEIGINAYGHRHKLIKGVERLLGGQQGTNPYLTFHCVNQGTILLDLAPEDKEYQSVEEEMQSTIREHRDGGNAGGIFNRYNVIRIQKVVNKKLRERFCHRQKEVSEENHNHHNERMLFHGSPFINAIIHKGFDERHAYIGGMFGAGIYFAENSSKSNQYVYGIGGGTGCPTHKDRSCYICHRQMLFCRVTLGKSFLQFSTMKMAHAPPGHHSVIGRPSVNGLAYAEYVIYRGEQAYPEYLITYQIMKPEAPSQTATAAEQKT

[5] = Half life in CD-1 mouse plasma at 1 uM by LC-MS/MS analysis; type: ADME, cell-free
Summary of the method: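 Lithium-heparinized CD-1 mouse plasma was spiked with 1 μM substrate and incubated at 37 °C for 3 h, sampling at 0, 0.167, 1, 2 and 3 h (n = 2). Samples underwent acetonitrile protein precipitation with tolbutamide as internal standard. Analysis was by reversed-phase UPLC-ESI-MS/MS in MRM mode.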

[6] = Inhibition of TNKS in human SW480 cells assessed as accumulation of axin-2 into cytoplasmic foci after 24 hrs by Hoechst dye-based assay; conditions: SW480, 24 h
[7] = Volume of distribution at steady state in rat at 0.5 mg/kg, iv; type: ADME, organism-based; set-up: dose 0.5 mg/kg, route intravenous; conditions: in vivo, read-out: Vdss
Summary of the method: (§1)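 Male rats received a single intravenous dose of 0.5 mg/kg. Mean clearance, steady-state volume of distribution and half-life were reported.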

[8] = Half life in rat at 0.5 mg/kg, iv; type: ADME, organism-based; set-up: dose 0.5 mg/kg, route intravenous; conditions: in vivo; summary of the method: as §1
[9] = AUC (0 to infinity) in CD-1 mouse at 30 mg/kg, po; type: ADME, organism-based; set-up: time infinity, dose 30 mg/kg, route oral; conditions: plasma
Summary of the method: (§2)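 Male CD-1 mice given a single oral dose of 30 mg/kg. Vehicle was 10% Pluronic F68, 30% HPBCD and 60% water, pH adjusted to 10.0 with NaOH for most compounds or to 2.5 with methanesulfonic acid for one. Mean plasma PK parameters were reported.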

[10] = Fraction unbound in mouse plasma at 5 uM after 5 hrs by equilibrium dialysis method; type: ADME, cell-free
Summary of the method: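 Mouse plasma was spiked to a final 5 μM and equilibrium-dialyzed against plasma water (ultrafiltrate) for 5 h at 37 °C in a CO2 incubator, using a rapid equilibrium dialysis device. Fraction unbound was determined in duplicate.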

[11] = Clearance in rat at 0.5 mg/kg, iv; type: ADME, organism-based; set-up: dose 0.5 mg/kg, route intravenous; conditions: in vivo; summary of the method: as §1
[12] = Cmax in CD-1 mouse at 30 mg/kg, po; type: ADME, organism-based; set-up: dose 30 mg/kg, route oral; conditions: in vivo; summary of the method: as §2
[13] = Tmax in CD-1 mouse at 30 mg/kg, po; type: ADME, organism-based; set-up: dose 30 mg/kg, route oral; conditions: in vivo; summary of the method: as §2
[14] = Inhibition of TNKS in human DLD1 cells expressing APC mutant assessed as inhibition of super-Topflash reporter gene transcription after 40 to 48 hrs by dual-glo luciferase reporter gene assay; type: cell-based; conditions: DLD-1
Summary of the method: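 DLD-1 cells carried an 8× TCF-driven firefly luciferase and an EF1a-driven Renilla luciferase, and were seeded at 10 000/well in RPMI with 10% FBS without antibiotics. A 10-point, 3-fold dilution series starting at 10 μM was applied for 40–48 h at 37 °C. Firefly and Renilla activities were read with Dual-Glo reagents.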

| IC50 [2] | microsomal CLint at 1 µM [3] | IC50 [4] | Structure (SMILES) | other results |
| --- | --- | --- | --- | --- |
| 100 nM | 159 µL/min/mg |  | O=C(CCCSc1nc2ccccc2c(=O)[nH]1)N[C@H]1CC[C@H](c2nnc(-c3ccccc3)o2)CC1 | solubility [1]: 1 µg/mL (≈ 2.04 µM) |
| 500 nM | > 399 µL/min/mg |  | O=C(C[C@H]1CCCN1Cc1nc2ccccc2c(=O)[nH]1)N[C@H]1CC[C@H](c2nnc(-c3ccccc3)o2)CC1 | solubility [1]: 42 µg/mL (≈ 81.9 µM) |
| 1020 nM | < 14 µL/min/mg |  | O=C(CCc1nc2c(c(=O)[nH]1)CCCN2)N[C@H]1CC[C@H](c2nnc(-c3ccccc3)o2)CC1 |  |
| 2130 nM | < 14 µL/min/mg |  | O=C(CCSc1nccc(=O)[nH]1)N[C@H]1CC[C@H](c2nnc(-c3ccccc3)o2)CC1 | solubility [1]: 53 µg/mL (≈ 125 µM) |
| 410 nM |  |  | O=C(CCc1nc2ccccc2c(=O)[nH]1)Nc1ccc(-c2nnc(-c3ccccc3)o2)cc1 | half-life at 1 µM [5]: 122 min; EC50 [6]: 2450 nM |
| 300 nM |  | 31 nM | COc1ccccc1NC(=O)[C@H]1CC[C@H](NC(=O)CCc2nc3ccccc3c(=O)[nH]2)CC1 | half-life at 1 µM [5]: > 1000 min |
| 91 nM | 20 µL/min/mg |  | O=C(CSc1nc2ccccc2c(=O)[nH]1)N[C@H]1CC[C@H](c2nnc(-c3ccccc3)o2)CC1 | solubility [1]: 1 µg/mL (≈ 2.17 µM) |
| 1170 nM | 206 µL/min/mg |  | O=C(N[C@H]1CC[C@H](c2nnc(-c3ccccc3)o2)CC1)[C@@H]1CCCN(Cc2nc3ccccc3c(=O)[nH]2)C1 | solubility [1]: 43 µg/mL (≈ 83.9 µM) |
| 15.4 nM |  |  | O=C(CCSc1nc2ccccc2c(=O)[nH]1)N[C@H]1CC[C@H](Oc2ccccn2)CC1 |  |
| 17 nM | 20 µL/min/mg |  | O=C(CCCc1nc2ccccc2c(=O)[nH]1)N[C@H]1CC[C@H](c2nnc(-c3ccccc3)o2)CC1 | solubility [1]: 11 µg/mL (≈ 24 µM) |
|  |  | 7460 nM | COc1ccccc1NC(=O)[C@H]1CC[C@@H](NC(=O)CCc2nc3ccccc3c(=O)[nH]2)CC1 | half-life at 1 µM [5]: > 1000 min |
| 80 nM | < 14 µL/min/mg |  | O=C(CCc1nc2ccccc2c(=O)[nH]1)N[C@H]1CC[C@H](c2nnc(-c3ccccc3)o2)CC1 | solubility [1]: 16.2 µg/mL (≈ 36.5 µM); half-life at 1 µM [5]: > 500 min; EC50 [6]: 640 nM |
| 1950 nM | 24 µL/min/mg |  | O=C(CCc1nc2ncccc2c(=O)[nH]1)N[C@H]1CC[C@H](c2nnc(-c3ccccc3)o2)CC1 |  |
| 11 nM | 60 µL/min/mg |  | O=C(CCSc1nc2c(c(=O)[nH]1)CCCC2)N[C@H]1CC[C@H](c2nnc(-c3ccccc3)o2)CC1 | solubility [1]: 8 µg/mL (≈ 16.7 µM); AUC(0-inf) [9]: 5.3 µM·h; fraction unbound at 5 h, 5 µM [10]: 0.012; EC50 [6]: 14 nM; Cmax [12]: 3.6 µM; Tmax [13]: 3.23 h; IC50 [14]: 1.3 nM |
| 47.8 nM |  |  | N#Cc1cccc(O[C@H]2CC[C@H](NC(=O)CCSc3nc4ccccc4c(=O)[nH]3)CC2)c1 |  |
| 120 nM |  |  | O=C(CCSc1nc2ccccc2c(=O)[nH]1)N[C@H]1CC[C@H](Oc2cccc(Cl)c2)CC1 |  |

Further lines, the molecule ahead of its results:

| Structure (SMILES) | IC50 [2] | microsomal CLint at 1 µM [3] | IC50 [4] | other results |
| --- | --- | --- | --- | --- |
| COc1ccccc1NS(=O)(=O)c1ccc(NC(=O)CCc2nc3ccccc3c(=O)[nH]2)cc1 |  |  | > 46000 nM |  |
| O=C(CCc1nc2ccccc2c(=O)[nH]1)Nc1ccc(-c2nc(-c3ccccc3)no2)cc1 |  |  | > 46000 nM |  |
| O=C(CCSc1nc2ccccc2c(=O)[nH]1)N[C@H]1CC[C@H](Oc2ccncc2)CC1 | 6.9 nM |  |  | Vd [7]: 0.4 L/kg; half-life [8]: 42 min; AUC(0-inf) [9]: 11.5 µM·h; fraction unbound at 5 h, 5 µM [10]: 0.032; clearance [11]: 11 mL/min/kg; EC50 [6]: 6.8 nM; Cmax [12]: 7 µM; Tmax [13]: 0.67 h; IC50 [14]: 0.7 nM |
| COc1ccccc1N(C)C(=O)c1ccc(NC(=O)CCc2nc3ccccc3c(=O)[nH]2)cc1 | 5680 nM |  | 400 nM | half-life at 1 µM [5]: 38 min |
| O=C(CCc1nc2ccccc2c(=O)[nH]1)Nc1ccc(-c2c[nH]c(-c3ccccc3)n2)cc1 | > 10000 nM |  | 640 nM | half-life at 1 µM [5]: 53 min |
| Cn1c(-c2ccc(NC(=O)CCc3nc4ccccc4c(=O)[nH]3)cc2)nc2ccccc21 | > 10000 nM |  | 1090 nM | half-life at 1 µM [5]: > 500 min |
| O=C(CCSc1nc2ccccc2c(=O)[nH]1)N[C@H]1CC[C@H](Oc2ccc(Cl)cc2)CC1 | 20 nM |  |  |  |
| Cc1ccnc2c(NC(=O)c3ccc(N4C(=O)[C@@H]5[C@H](C4=O)[C@@H]4C=C[C@H]5C4)cc3)cccc12 |  |  | 160 nM |  |
| O=C(CCc1nc2ccccc2c(=O)[nH]1)Nc1ccc(-c2nc(-c3ccccc3)c[nH]2)cc1 |  |  | > 46000 nM |  |
| O=C(CCc1nc2ccccc2c(=O)[nH]1)Nc1ccc(-c2csc(-c3ccccc3)n2)cc1 |  |  | > 46000 nM |  |
| COc1cccc(C)c1NC(=O)c1ccc(NC(=O)CCc2nc3ccccc3c(=O)[nH]2)cc1 |  |  | 1750 nM | half-life at 1 µM [5]: 270 min |
| O=C(CCSc1nc2ccccc2c(=O)[nH]1)N[C@H]1CC[C@H](Oc2ccc(F)cc2)CC1 | 16.7 nM |  |  |  |
| O=C(CCc1nc2ccccc2c(=O)[nH]1)Nc1ccc(-c2nc3ccccc3o2)cc1 | 7720 nM |  | 860 nM |  |
| N#Cc1ccc(O[C@H]2CC[C@H](NC(=O)CCSc3nc4ccccc4c(=O)[nH]3)CC2)cc1Cl | 8.1 nM |  |  | AUC(0-inf) [9]: 100 µM·h; fraction unbound at 5 h, 5 µM [10]: 0.002; EC50 [6]: 8.4 nM; Cmax [12]: 15.1 µM; Tmax [13]: 1.58 h; IC50 [14]: 1.1 nM |
| COc1ccccc1NC(=O)c1ccc(NC(=O)CCc2nc3ccccc3c(=O)[nH]2)cc1C | 3090 nM |  | 210 nM | half-life at 1 µM [5]: 43 min |
| N#Cc1cc(O[C@H]2CC[C@H](NC(=O)CCSc3nc4ccccc4c(=O)[nH]3)CC2)ccc1Cl | 24.2 nM |  |  |  |
